Reference: ChEMBL document CHEMBL4513216, “Probing the Open Global Health Chemical Diversity Library for Multistage-Active Starting Points for Next-Generation Antimalarials” (ACS Infect Dis, 2020)

experiment: Toxicity liver stage against HepG2, at 10uM; type: cell-based; design: test concentration 10 uM, cell line HepG2-A16-CD81EGFP; conditions: human, HepG2-A16-CD81EGFP cells; read-out: INHIBITION
Summary of the method: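 Uninfected HepG2-A16-CD81EGFP cells, 3 × 10^3 per well, 1536-well, plated on prespotted compound at 10 μM final, parasite-free screening media added to match infected plates; puromycin 10 μM positive, DMSO 0.5% negative; run in parallel with 48 h PbLuc assay at 37 °C, 5% CO2; viability by CellTiter-Glo luminescence, normalized to controls.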

Row | SMILES | cytotoxicity at 10 µM [%]
1 | Cc1cccc2c1nc1n2[C@@H](CNC2CCCCC2)COC1 | -51.8
2 | CC(C)(C)CN[C@@H]1CO[C@H](CNC(=O)C2CCCC2)[C@H]1O | -9.03
3 | COc1ccccc1CN1C[C@@H](F)[C@@H](OCc2nc3ncccc3[nH]2)C1 | 6.96
4 | O=S(=O)(NC[C@H]1OC[C@@H](NCc2cccs2)[C@@H]1O)c1ccccc1 | 3.98
5 | CCOC(=O)[C@@H]1[C@@H](c2ccccc2)CN2CCN(C(C)=O)C[C@H]12 | 9.28
6 | CC(C)n1cc(C(=O)NC2CN3CCC2CC3)c2ccccc21 (stereo not given) | -59.7
7 | Cc1nc(-n2nc(-c3cccs3)cc2N)[nH]c(=O)c1C | 4.84
8 | CNC(=O)[C@@H]1COC[C@H]2CN(C(=O)c3ccc(C)c(C)c3)C[C@H]21 | 11.6
9 | Cc1c(-c2cc(C(F)(F)F)nc(N3CCC(N)CC3)n2)cnn1C | 6.14
10 | Cc1nn(CC(=O)N2CCN(Cc3cn(C)nc3C)CC2)cc1Br | -6.28
11 | Cc1cnc2[nH]c(C(F)(F)F)c(CN3CCCC(CO)C3)c2c1 (stereo not given) | 8.48
12 | CCC(=O)N1CCCC1c1nc(N(C)C)ncc1-c1ccc(Cl)cc1 (stereo not given) | 5.82
13 | Cc1cc(O)nc(C2CN(CCO)CCO2)n1 (stereo not given) | -27.8
14 | COc1cccc(CC(=O)N2CCCC2c2nc(C)c(C)c(O)n2)c1 (stereo not given) | -36.9
15 | Cc1cc(-c2cnc(N3CCNC(=O)C3)nc2-c2ccncc2)on1 | -25
16 | Cc1cccc(CC(=O)N2CCCC(c3n[nH]c4nccnc34)C2)c1 (stereo not given) | -8.52
17 | CCN(Cc1cccc2c1OCCO2)C(=O)NC(C)(C)C | -20.9
18 | COCC1CCN(C(=O)c2cc(O)nc(CC(C)C)c2)CC1 | -2.7
19 | COc1cc(NC(=O)NCc2nccn2C)ccc1Br | -9.11
20 | O=C(Cc1cccnc1)N1CCCC(c2cc(C(F)(F)F)[nH]n2)C1 (stereo not given) | -42.6
21 | COc1ccc(C)c(NC(=O)NCc2ncnn2C)c1 | -4.27
22 | Fc1cc(CNCCn2cccn2)ccc1-n1cncn1 | -11.1
23 | Cc1nccn1-c1ccc(C(C)NCc2cc[nH]n2)cc1 (stereo not given) | 5.33
24 | CCCn1cc(NC(=O)c2ccncc2)ccc1=O | -8.44
25 | N#Cc1ccc(CNC2CCN(CCc3ccncc3)CC2)cc1 | -5.03
26 | CCC1CCCCN1CCNC(=O)N1CCN(Cc2ccon2)CC1 (stereo not given) | -2.01
27 | O=C(C1CCCc2[nH]ncc21)N1CCCC2(C1)OCCO2 (stereo not given) | -1.26

Row | SMILES | cytotoxicity at 10 µM [%]
28 | CC(=O)N1CCCN(C(=O)c2cnc(OC(C)C)c(Cl)c2)CC1 | 6.02
29 | CC(C)c1nc2n(n1)CC(NCC(=O)NCCC1=CCCCC1)CC2 (stereo not given) | -4.76
30 | CN(Cc1ccc2c(c1)OCCO2)Cc1nnnn1-c1ccccc1 | 20.5
31 | CC(c1ccccc1)N(C)C(=O)CN1CCCc2cccc(F)c21 (stereo not given) | 22.5
32 | CC(=O)c1ccc(S(=O)(=O)N2CCCC2CN2CCCC2)cc1 (stereo not given) | -1.35
33 | Cc1cc(N2CCc3cncnc3C2)n2nc(C(F)(F)F)nc2n1 | 6.25
34 | c1ccc(C(NCc2nnc(-c3ccco3)o2)C2CCC2)cc1 (stereo not given) | -48.7
35 | O=C1C(N2CCOCC2)CCCN1Cc1cccc(C(F)(F)F)c1 (stereo not given) | 0.174
36 | Cc1noc(-c2cccnc2N(C)Cc2cc(C)on2)n1 | -5.1
37 | Cc1nnc(SCCC(=O)N(C)Cc2ccc(F)cc2Cl)[nH]1 | 11.4
38 | CCN1CCN(C(=O)NC(C)c2noc(-c3ccccc3)n2)CC1 (stereo not given) | -15.5
39 | C[C@@H]1CN(C(=O)c2cccc(F)c2)C[C@]12CCN(c1ccsc1)C2=O | -80
40 | O=C(c1ccncn1)N1CCC[C@]2(C[C@H](OCC3CC3)CO2)C1 | -81.9
41 | Cc1cc(CN2CC[C@H]3C[C@@H](C)O[C@@H]3C2)no1 | -75.5
42 | c1cncc(OC2CCN(CCn3cc4ccccc4n3)CC2)c1 | 1.48
43 | Cc1ccc(NCCCNc2nccc(-c3cn(C)nc3C)n2)nc1 | 14.5
44 | Cc1ncsc1CCN(C)C1CCN(c2ncnc3[nH]cnc23)CC1 | -39
45 | OC(c1ccccn1)C1CCN(Cc2cc3n(n2)CCCNC3)CC1 (stereo not given) | 6.89
46 | COc1ccc(OC)c2c(C)cc(N(C)CCCO)nc12 | 7.17
47 | CC(=O)N1C[C@H](NC(=O)c2csc(C(C)C)c2)[C@@H](C(C)C)C1 | -18.2
48 | COc1cc(-c2cccc3c2OC(CN)C3)ccc1O (stereo not given) | -51.9
49 | Cc1cc2c(N3CCC(N(C)CCc4cnn(C)c4)CC3)ncnc2s1 | 1.38
50 | CN1CC(c2ccccc2)CC12CCN(C(=O)c1cccnc1)CC2 (stereo not given) | 10.2
51 | CN(CCc1cnn(C)c1)C(=O)CN1C(=O)OC[C@@H]1c1ccccc1 | -41.7
52 | Cc1ccc(CN2CCN(C3CSCCSC3)CC2CCO)o1 (stereo not given) | -8.51
53 | CNC(=O)Cc1ccc(-n2ccnc2-c2ccc(C(=O)O)s2)cc1 | -1.53
54 | O=C(O)c1cccnc1CN1CCCC1CCc1ccccc1 (stereo not given) | 10.9

Row | SMILES | cytotoxicity at 10 µM [%]
55 | CCCc1nc(CNc2nc(C)nc3oc(C)nc23)cs1 | -39.6
56 | OCCc1ccccc1-n1ccnc1-c1cn(C2CCNCC2)nn1 | 2.39
57 | CCCN1CCN(C(=O)c2cncnc2C)[C@H]2CS(=O)(=O)C[C@H]21 | 0.145
58 | O=C(Nc1ccccc1C(=O)NCCCN1CCOCC1)c1ccco1 | 8.17
59 | Cc1oc(C(C)C)cc1C(=O)N1CCN(c2cnn(C)c(=O)c2)CC1 | 1.27
60 | N#Cc1ccc(C(=O)N2CCC(c3ncc[nH]3)CC2)cn1 | -3.27
61 | CCC(=O)NCCc1cc(N2CCN(C(C)=O)CC2)nc(C2CC2)n1 | -0.439
62 | CN(C)c1ncc(CN2CCC(c3nnsc3S(C)(=O)=O)CC2)cn1 | 4.12
63 | CNc1cc2c(nn1)CCN(C(=O)c1cccc3c1OCCO3)C2 | -5.13
64 | Cc1cc(C)c(CNC(=O)N(C)Cc2ccc3c(c2)OCO3)c(=O)[nH]1 | -5.53
65 | Cc1cc(C)n(CC2CN(CCOc3ccc(C#N)cc3)CCO2)n1 (stereo not given) | -6.31
66 | CCc1nnc2n1CCN(C(=O)CN(C)C1CC1)C2 | -1.28
67 | COc1ccc(C(CNC(=O)c2c(C)noc2C)N(C)C)cc1 (stereo not given) | -13.1
68 | Cc1nc(CN(C)C2CCN(CCC(=O)N3CCOCC3)C2)no1 (stereo not given) | -0.945
69 | Cc1nn(C)c(N2CCOCC2)c1CNCc1ccc(N(C)C)nc1 | -14.4
70 | c1ccc(-c2cnc(CNC3CCCN(c4cccnn4)C3)o2)cc1 (stereo not given) | 0.993
71 | Brc1cccnc1OC1CCNCC1 | -10.3
72 | O=C(N1CCCC1)C1(Cc2ccc(-c3cccs3)cc2)CCNC1 (stereo not given) | -1.75
73 | CCn1ncc2c1C(COC)N(C(=O)c1cccs1)CC2 (stereo not given) | -112
74 | c1ccc(NC[C@@H]2CCC[C@@H]3CN(Cc4nccs4)C[C@@H]32)nc1 | -108
75 | c1cncc(CN2CCO[C@@H]3CN(Cc4ccoc4)CC[C@@H]3C2)c1 | -70.9
76 | CN(CCc1ccccn1)C(=O)c1cccs1 | 3.45
77 | O=C(c1ccccc1)N1CCCn2c(CN3CCCCC3)nnc2C1 | -65.5
78 | Cc1ccc(N2CC[C@@H]3[C@@H]2CCN3Cc2ccsc2)nn1 | -106
79 | O=C([C@H]1C[C@@H]2CCN(C3CCOCC3)C[C@H]2O1)N1CCCC1 | 7.31
80 | O=C(c1ccoc1)N1CCCC2(CCC(=O)N2Cc2ccncc2)C1 (stereo not given) | -3.55
